In ChEMBL document CHEMBL1151692, “Substituted hippurates and hippurate analogs as substrates and inhibitors of peptidylglycine alpha-hydroxylating monooxygenase (PHM)” (Bioorg Med Chem, 2008):
Where a SMILES comes first, the peptide text is derived from it. [ ]: non-standard residue; d: D form. The star is where a group is joined. Dansyl = CN(C)c1cccc2c(S(=O)(=O)*)cccc12; Boc = CC(C)(C)OC(=O)*; Bz = O=C(c1ccccc1)*

Columns and labels:
[1] = molecular target: T1, Peptidylglycine alpha-amidating monooxygenase (Rattus norvegicus) (UniProt P14925); experiment: Ratio of Vm(app) to Km(app) for rat recombinant peptidylglycine alpha-amidating monooxygenase
T1 sequence (whole entry): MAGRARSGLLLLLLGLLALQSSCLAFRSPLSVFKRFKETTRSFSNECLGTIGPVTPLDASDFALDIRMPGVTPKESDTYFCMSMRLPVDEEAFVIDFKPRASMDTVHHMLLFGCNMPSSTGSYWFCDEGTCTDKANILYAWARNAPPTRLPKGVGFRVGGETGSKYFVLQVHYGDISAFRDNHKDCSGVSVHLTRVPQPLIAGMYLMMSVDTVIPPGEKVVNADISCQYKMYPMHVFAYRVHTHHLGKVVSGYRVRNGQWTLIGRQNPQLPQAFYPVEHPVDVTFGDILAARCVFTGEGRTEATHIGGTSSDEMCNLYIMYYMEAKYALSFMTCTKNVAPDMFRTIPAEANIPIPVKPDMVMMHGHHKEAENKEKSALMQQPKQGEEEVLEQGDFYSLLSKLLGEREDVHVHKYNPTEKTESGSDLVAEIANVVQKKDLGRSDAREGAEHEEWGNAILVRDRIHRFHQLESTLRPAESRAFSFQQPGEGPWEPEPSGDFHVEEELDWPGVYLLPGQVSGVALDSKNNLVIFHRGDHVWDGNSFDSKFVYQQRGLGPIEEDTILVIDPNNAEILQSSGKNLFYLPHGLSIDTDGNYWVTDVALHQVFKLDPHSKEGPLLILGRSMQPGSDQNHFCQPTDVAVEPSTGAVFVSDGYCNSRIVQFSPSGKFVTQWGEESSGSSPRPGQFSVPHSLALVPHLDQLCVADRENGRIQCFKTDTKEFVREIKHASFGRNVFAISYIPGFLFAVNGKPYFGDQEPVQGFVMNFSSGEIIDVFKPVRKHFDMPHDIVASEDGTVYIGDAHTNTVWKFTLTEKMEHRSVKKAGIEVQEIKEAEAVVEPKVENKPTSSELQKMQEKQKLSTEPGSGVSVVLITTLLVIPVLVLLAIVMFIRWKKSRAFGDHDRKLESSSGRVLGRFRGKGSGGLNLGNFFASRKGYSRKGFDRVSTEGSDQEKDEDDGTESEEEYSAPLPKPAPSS
Method in brief: (§1)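 Recombinant rat type A medullary thyroid carcinoma PAM (bifunctional), 15–50 μg, in 100 mM MES/NaOH pH 6.0, 30 mM NaCl, 1% ethanol, 0.001% Triton X-100, 10 μg/mL catalase, 1.0 μM Cu(NO3)2, 5.0 mM ascorbate, ~200 μM O2, 37 °C. Substrate generally 0.3–5.0 KM,app. Initial O2 consumption rates read by oxygen monitor and fit to Michaelis–Menten.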

[2] = molecular target: T1, Peptidylglycine alpha-amidating monooxygenase (Rattus norvegicus); experiment: Activity of rat recombinant peptidylglycine alpha-amidating monooxygenase assessed as stimulation of oxygen consumption
[3] = molecular target: T1, Peptidylglycine alpha-amidating monooxygenase (Rattus norvegicus); experiment: Ratio of Vm(app) to Km(app) for rat recombinant peptidylglycine alpha-amidating monooxygenase relative to hippuric acid; method in brief: as §1

SMILES | Ratio [1] | Vmax(app) [2] | Activity [3]
CC(=O)NCC(=O)NCC(=O)O | 5.9 ×10³ /M/s | 8.9 s⁻¹ | 1
O=C(O)CNC(=O)c1ccc(C(F)(F)F)cc1 | 3.6 ×10³ /M/s | 2.8 s⁻¹ | 0.6
CC(C)CCC(=O)NCC(=O)O | 2.3 ×10⁴ /M/s | 6.6 s⁻¹ | 3.7
COc1ccc(C(=O)NCC(=O)O)cc1 | 6.4 ×10³ /M/s | 5.3 s⁻¹ | 1
Nc1ccccc1C(=O)NCC(=O)O | 2.9 ×10³ /M/s | 4.2 s⁻¹ | 0.5
O=C(O)CNC(=O)c1cccnc1 | – | – | 0.7
O=C(O)CNC(=O)c1ccc(Cl)cc1 | 6.6 ×10³ /M/s | 4.1 s⁻¹ | 1.1
O=C(O)CNC(=O)SCc1ccccc1 | 1.2 ×10⁴ /M/s | 0.69 s⁻¹ | 1.9
O=C(O)CNC(=O)c1ccco1 | 2.8 ×10³ /M/s | 7.5 s⁻¹ | 0.5
CC(C)SCC(=O)NCC(=O)O | 8.2 ×10³ /M/s | 1.8 s⁻¹ | 1.3
CC(C)(C)OC(=O)NCC(=O)O | 1.7 ×10³ /M/s | 6.3 s⁻¹ | 0.3
Cc1ccccc1C(=O)NCC(=O)O | 1.8 ×10³ /M/s | 7.9 s⁻¹ | 0.3
O=C(O)CNC(=O)CCc1ccccc1 | 1.1 ×10⁴ /M/s | 9.9 s⁻¹ | 1.8
O=C(O)CNC(=O)C1CC1c1ccccc1 (stereo not drawn) | 1.1 ×10⁴ /M/s | 10 s⁻¹ | 1.8
O=C(O)CNC(=O)CNC(=O)c1ccc([N+](=O)[O-])cc1 | 7.6 ×10⁴ /M/s | 8.7 s⁻¹ | 12
CC(=O)N[C@H](C)C(=O)O | 0.95 M⁻¹ s⁻¹ | 1.3 s⁻¹ | –
O=C(O)CNC(=O)c1cccs1 | 6 ×10³ /M/s | 9.3 s⁻¹ | 1
O=C(O)CNC(=O)c1ccc(Br)cc1 | 4.9 ×10³ /M/s | 2.5 s⁻¹ | 0.8

SMILES | Ratio [1] | Vmax(app) [2] | Activity [3]
O=C(O)CNC(=O)CNC(=O)c1ccccc1 (Bz-Gly-Gly-OH) | 1.6 ×10⁵ /M/s | 12 s⁻¹ | 26
Cc1ccc(C(=O)NCC(=O)O)cc1 | 3.2 ×10³ /M/s | 5.7 s⁻¹ | 0.5
CC(=O)NCC(=O)O | – | – | 0.1
O=C(O)CNC(=O)CCCc1ccccc1 | 7 ×10⁴ /M/s | 11 s⁻¹ | 11
O=C(O)CNC(=O)CCCCCc1ccccc1 | 2 ×10⁵ /M/s | 11 s⁻¹ | 32
CC(C)(C)OC(=O)NCC(=O)NCC(=O)O (Boc-Gly-Gly-OH) | 2.5 ×10⁴ /M/s | 7.5 s⁻¹ | 4
C[C@@H](NC(=O)c1ccccc1)C(=O)O | 3.2 M⁻¹ s⁻¹ | 0.27 s⁻¹ | –
Cc1cccc(C(=O)NCC(=O)O)c1 | 4.7 ×10³ /M/s | 6.4 s⁻¹ | 0.8
O=C(O)CNC(=O)c1ccccc1I | 9.1 ×10² /M/s | 3.1 s⁻¹ | 0.1
O=C(O)CNC(=O)/C=C/c1ccccc1 | 3.6 ×10⁴ /M/s | 8.4 s⁻¹ | 5.8
O=C(O)CNC(=O)CNC(=O)CNC(=O)c1ccccc1 (Bz-Gly-Gly-Gly-OH) | 2.9 ×10⁴ /M/s | 8.8 s⁻¹ | 4.7
O=C(O)CNC(=O)CSc1ccccc1 | 2.5 ×10⁴ /M/s | 4.6 s⁻¹ | 4
CCCc1ccc(C(=O)NCC(=O)O)cc1 | 4.2 ×10³ /M/s | 5.1 s⁻¹ | 0.7
O=C(O)CNC(=O)CCCCc1ccccc1 | 7.6 ×10⁴ /M/s | 12 s⁻¹ | 12
O=C(O)CNC(=O)OCc1ccccc1 | 1.5 ×10⁴ /M/s | 8.6 s⁻¹ | 2.4
O=C(O)CNC(=O)c1c(F)cccc1F | 2.3 ×10² /M/s | 4.3 s⁻¹ | 0.04
CC(C)[C@H](NC(=O)[C@H](Cc1ccc(O)cc1)NS(=O)(=O)c1cccc2c(N(C)C)cccc12)C(=O)N[C@H](C)C(=O)O (Dansyl-Tyr-Val-[dA]-OH) | 3 ×10⁴ /M/s | 0.91 s⁻¹ | –
